According to ChEMBL document CHEMBL2016520, “Design, synthesis, molecular docking and biological evaluation of new dithiocarbamates substituted benzimidazole and chalcones as possible chemotherapeutic agents” (Bioorg Med Chem Lett, 2012):

The compounds below were run on Cicer arietinum (assay: Antimitotic activity against chick pea seeds assessed as inhibition of germinating root growth after 7 days). Conditions: 168 h.
Type: functional, organism-based
Method in brief: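 Seeds germinated in Petri dishes on filter paper for 7 days, with the paper moistened every 24 h with drug solution. One dish held DMSO as control and one held cisplatin as the standard. Radicle length was measured in cm on day 7, and percent growth inhibition was calculated against the mean of the DMSO-treated control.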

Structure (SMILES) | IC50
CCN(CC)C(=S)SCc1nc2ccccc2[nH]1 | 1.86 µM
CCCCNC(=S)SCc1nc2ccccc2[nH]1 | 2.11 µM
CCCNC(=S)SCc1nc2ccccc2[nH]1 | 2.29 µM
S=C(SCc1nc2ccccc2[nH]1)N1CCCC1 | 1.8 µM
CN(C)C(=S)SCc1nc2ccccc2[nH]1 | 2.12 µM
S=C(SCc1nc2ccccc2[nH]1)N1CCCCC1 | 1.66 µM
O=C(CC(SC(=S)N1CCOCC1)c1ccccc1)c1ccccc1 (stereo not drawn) | 1.65 µM
O=C(CC(SC(=S)N1CCCCC1)c1ccccc1)c1ccccc1 (stereo not drawn) | 1.85 µM
S=C(SCc1nc2ccccc2[nH]1)N1CCOCC1 | 1.89 µM
O=C(CC(SC(=S)N1CCCC1)c1ccccc1)c1ccccc1 (stereo not drawn) | 1.67 µM
O=C(CC(SC(=S)Nc1nc2ccccc2s1)c1ccccc1)c1ccccc1 (stereo not drawn) | 1.52 µM
CCN(CC)C(=S)SC(CC(=O)c1ccccc1)c1ccccc1 (stereo not drawn) | 1.84 µM
CN(C)C(=S)SC(CC(=O)c1ccccc1)c1ccccc1 (stereo not drawn) | 2.43 µM
